From PubChem BioAssay
Sampled rows, rich in hits. Any-hit rate of the full collection: about 2.5%.
dFosB activator: enhances mouse delta FosB homodimer DNA binding; P13346; 340,000 tested, 0.99% active; purified delta FosB, TAMRA-CDK5 oligo fluorescence polarization; percent of positive-control signal above neutral wells; activation, % at 25 µM;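 active = mean activation above about 17%, with every replicate also reaching it, limit read from the data, passing the limit was not always enough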
Dyrk1A ADPGlo: Dyrk1A (rat) kinase inhibition | Q63470 | ADP-Glo luminescence, NFATc1 peptide | inhibition, % at 12.5 µM | 310,000 tested, 0.43% active | AID 504441;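 note: plate controls were vehicle with enzyme for no effect and no enzyme for full effect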
SR-BI DiI inh: mouse SR-BI HDL lipid transfer inhibition. Q61009. ldlA[mSR-BI] CHO cells, DiI-HDL uptake fluorescence, 3 h. inhibition, % at 12.5 µM. 320,000 tested, 0.96% active. AID 488896;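 active = mean replicate inhibition of at least 70% and a set share of replicates each scoring 70 or more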;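 note: 0% = median of neutral control wells and 100% = median of positive control wells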
Target sequence (Q61009 whole entry, looked up): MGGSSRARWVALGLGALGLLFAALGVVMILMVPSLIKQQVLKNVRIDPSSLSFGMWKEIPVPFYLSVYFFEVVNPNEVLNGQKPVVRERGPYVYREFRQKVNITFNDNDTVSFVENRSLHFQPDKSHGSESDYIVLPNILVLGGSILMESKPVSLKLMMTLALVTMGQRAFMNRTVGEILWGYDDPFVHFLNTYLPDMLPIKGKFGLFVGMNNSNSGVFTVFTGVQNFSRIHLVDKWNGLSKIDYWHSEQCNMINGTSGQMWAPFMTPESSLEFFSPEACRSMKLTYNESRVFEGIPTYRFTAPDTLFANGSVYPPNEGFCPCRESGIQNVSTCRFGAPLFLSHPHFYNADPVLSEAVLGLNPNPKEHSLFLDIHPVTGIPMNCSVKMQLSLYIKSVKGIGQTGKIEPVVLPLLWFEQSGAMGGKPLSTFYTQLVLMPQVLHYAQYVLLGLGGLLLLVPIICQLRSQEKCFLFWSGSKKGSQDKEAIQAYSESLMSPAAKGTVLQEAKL
CDK5 inh: blocks human CDK5/p35 kinase activity | Q00535+Q15078 | Recombinant CDK5/p35, ADP-Glo luminescence, 60 min | inhibition, % at 10 µM | 330,000 tested, 0.01% active;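 active = highest replicate inhibition of at least 50% and at least 75% of replicates reaching 50%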;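 note: plate controls were DMSO neutral control for no effect and GW8510 at 10 µM for full effect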
SR-BI uptake up: enhances SR-BI lipid uptake from DiI-HDL; activation, % at 12.5 µM; CHO ldlA[mSR-BI] cells, DiI-HDL uptake fluorescence, 3 h; 100 = double the neutral-control signal; AID 504775; 320,000 tested, 0.096% active;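 active = mean replicate activation of at least 60% and every replicate at or above 60%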;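 note: 0% = median plate neutral-control signal and 100% = twice that signal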
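System: CHO ldlA[mSR-BI] cells / Medium: HEPES-buffered (25 mM, pH 7.4) F12 plus 0.5% BSA / Probe or stimulus: labelled HDL, 10 µg/mL / Doses: single compound concentration, delivered by pin transfer / Schedule: 3 h, 37 °C / Measured by: DiI fluorescence, bottom read / Measure: cell-associated DiI fluorescence as measure of HDL uptake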
NSD2 HMT inh: NSD2 (human) methyltransferase inhibition; NSD2 peptide methylation, AlphaScreen, 120 min; inhibition, % at 12.5 µM; 310,000 tested, 0.54% active
Alpha artifact: AlphaScreen assay artifact in NSD2 counter-screen; shares compounds with NSD2 HMT inh; AlphaScreen artifact counterscreen, preloaded methylated H4 peptide; AC35, µM (titrated, usually from 10 µM), for the others: at the highest dose activity change, negative = signal loss; 1,500 tested, 9.4% active; AID 1053174; call rule not given here
Numbers without * were called inactive; . = no result given. Cut-off read from the data, not from the text of the source, unless noted: active = inhibition above about 50%; inactive = the rest.

SMILES	dFosB activator	Dyrk1A ADPGlo	SR-BI DiI inh	CDK5 inh	SR-BI uptake up	NSD2 HMT inh	Alpha artifact
Cn1c(=O)[nH]c2nncnc2c1=O	-5.1	1.3	.	0.6	.	53.7*	-3.3%
C=C(C)c1cccc(C(C)(C)NC(=O)NC2CN3CCC2CC3)c1 (configuration not stated)	-3.0	-1.0	-32.1	-1.1	32.1	51.0*	0.2%
CC(=O)OC1C(O)C(C)OC(OC2C(OC(=O)C3CCC4C(C3)OC3(CC(OC(=O)/C=C/c5ccccc5)C(C)CO3)C43CO3)OC(C)C(O)C2OC(C)=O)C1O (configuration not stated)	-20.4	-1.4	-8.3	1.5	8.3	0.1	.
COC(=O)C1=C(c2c(C)noc2C)C[C@@H]2CC[C@H]1N2C(=O)N1CCCCC1	-8.3	-2.2	-32.6	0.3	32.6	.	.
COC(=O)C1=C(c2cc3ccccc3s2)C[C@@H]2CC[C@H]1N2C(=O)N1CCOCC1	0.2	10.7	21.5	2.3	-21.5	.	.
O=C(NC1CN2CCC1CC2)c1cccc(Cl)c1 (configuration not stated)	3.2	0.2	9.8	-1.5	-9.8	-1.3	.
COC(=O)C1=C(c2ccc(-c3ccccc3)c(F)c2)C[C@@H]2CC[C@H]1N2C(=O)NCCOc1ccc(OC)cc1	-12.8	2.6	40.0	-0.3	-40.0	.	.
COC(=O)C1=Nc2ccccc2/C1=C\c1c(O)n(-c2ccc(Br)cc2)c(=O)[nH]c1=O	-7.9	26.1	-5.3	-6.4	5.3	60.6*	-0.2%
O=C(c1ccccc1F)N1CCC2(CC1)OCCO2	-2.4	-6.2	-16.1	0.6	16.1	0.0	.
O=C(CCCc1ccccc1)NCCc1cnc[nH]1	-6.6	-1.2	-4.1	0.0	4.1	-0.1	.
Fc1ccc(Cn2nnnc2C(c2ccc(Cl)cc2)N2CC=C(c3ccc(F)cc3)CC2)cc1 (configuration not stated)	-3.6	-2.4	31.1	-0.5	-31.1	50.8*	-0.7%
CN(C)C(CNC(=O)Cc1ccc(Br)cc1)c1ccccc1 (configuration not stated)	0.4	1.0	.	-0.9	.	53.1*	-7.5%
O=C(c1cc2ccccc2oc1=O)N1CCC2(CC1)OCCO2	3.5	7.3	-17.0	1.1	17.0	64.6*	-4.5%
COc1ccc(C(CNC(=O)CCc2ccsc2)N(C)C)cc1 (configuration not stated)	-4.6	-1.3	-5.0	2.2	5.0	-2.9	.
